Our source for the Activity, IC50 and bioavailability values is ChEMBL document CHEMBL5705905, “Pharmacological targeting of kinases MST1 and MST2 augments tissue repair and regeneration” (Sci Transl Med, 2016).

For data set [1], the system named is Tyrosine-protein kinase ABL1 (Homo sapiens), P00519 [F317I]. Briefly: Inhibition of ABL1 F317I mutant (unknown origin) assessed as remaining activity at 1 uM by Kinome scan method relative to control. The gist of the method:
(§1)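 Active-site-dependent competition-binding (KINOMEscan) panel of 468 kinases, test compound at 1 μM (from a 10 mM DMSO stock). Read-out is ctrl% = (test signal − positive control signal)/(negative control signal − positive control signal) × 100. DMSO is the negative control (100%) and a control compound is the positive control (0%). Lower ctrl% means tighter binding.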

For data set [2], the target named is 5'-AMP-activated protein kinase catalytic subunit alpha-1 (Homo sapiens) (UniProt Q13131). Kind of data set: Inhibition of AMPK-alpha1 (unknown origin) assessed as remaining activity at 1 uM by Kinome scan method relative to control. In outline: as §1
For data set [3], the target named is Macrophage colony-stimulating factor 1 receptor (Homo sapiens) (UniProt P07333). Kind of data set: Inhibition of CSF1R-autoinhibited (unknown origin) assessed as remaining activity at 1 uM by Kinome scan method relative to control. In outline:
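Active-site-dependent competition-binding profiling (KINOMEscan) at 1 μM against a 468-kinase panel; compound supplied from a 10 mM DMSO stock. Read-out is ctrl% = (test signal − positive control signal)/(negative control signal − positive control signal) × 100. DMSO is the negative control (100%) and a control compound the positive control (0%). Lower ctrl% means tighter binding.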

Data set [4] has as its system Epidermal growth factor receptor (Homo sapiens), P00533 [G719C]. Kind of data set: Inhibition of EGFR G719C mutant (unknown origin) assessed as remaining activity at 1 uM by Kinome scan method relative to control.
The target in data set [5] is Ephrin type-A receptor 3 (Homo sapiens) (UniProt P29320). Kind of data set: Inhibition of EPHA3 (unknown origin) assessed as remaining activity at 1 uM by Kinome scan method relative to control.
In data set [6] the test system is Receptor-type tyrosine-protein kinase FLT3 (Homo sapiens), P36888 [D835Y]. Kind of data set: Inhibition of FLT3 D835Y mutant (unknown origin) assessed as remaining activity at 1 uM by Kinome scan method relative to control.
Data set [7] deals with Receptor-type tyrosine-protein kinase FLT3 (Homo sapiens), P36888 [UNDEFINED MUTATION]. Briefly: Inhibition of FLT3 ITD mutant (unknown origin) assessed as remaining activity at 1 uM by Kinome scan method relative to control.
In data set [8] the target is Vascular endothelial growth factor receptor 3 (Homo sapiens) (UniProt P35916). Kind of data set: Inhibition of FLT4 (unknown origin) assessed as remaining activity at 1 uM by Kinome scan method relative to control.
Data set [9] concerns Mast/stem cell growth factor receptor Kit (Homo sapiens), P10721 [V559D]. Kind of data set: Inhibition of KIT V559D mutant (unknown origin) assessed as remaining activity at 1 uM by Kinome scan method relative to control.
The target in data set [10] is MAP/microtubule affinity-regulating kinase 3 (Homo sapiens) (UniProt P27448). Kind of data set: Inhibition of MARK3 (unknown origin) assessed as remaining activity at 1 uM by Kinome scan method relative to control.
The target of data set [11] is MAP kinase-interacting serine/threonine-protein kinase 1 (Homo sapiens) (UniProt Q9BUB5). Kind of data set: Inhibition of MKNK1 (unknown origin) assessed as remaining activity at 1 uM by Kinome scan method relative to control.
Data set [12] concerns the target Mitogen-activated protein kinase 14 (Homo sapiens) (UniProt Q16539). Kind of data set: Inhibition of P38alpha (unknown origin) assessed as remaining activity at 1 uM by Kinome scan method relative to control.
Data set [13] deals with Cyclin-dependent kinase 17 (Homo sapiens) (UniProt Q00537). Briefly: Inhibition of PCTK2 (unknown origin) assessed as remaining activity at 1 uM by Kinome scan method relative to control.
Data set [14] has as its system Phosphatidylinositol 4,5-bisphosphate 3-kinase catalytic subunit alpha isoform (Homo sapiens), P42336 [H1047Y]. Briefly: Inhibition of PIK3CA H1047Y mutant (unknown origin) assessed as remaining activity at 1 uM by Kinome scan method relative to control.
Data set [15] relates to Phosphatidylinositol 4,5-bisphosphate 3-kinase catalytic subunit alpha isoform (Homo sapiens), P42336 [M1043I]. Kind of data set: Inhibition of PIK3CA M1043I mutant (unknown origin) assessed as remaining activity at 1 uM by Kinome scan method relative to control.
For data set [16], the target named is Serine/threonine-protein kinase WNK4 (Homo sapiens) (UniProt Q96J92). Kind of data set: Inhibition of WNK4 (unknown origin) assessed as remaining activity at 1 uM by Kinome scan method relative to control.
Data set [17] addresses Serine/threonine-protein kinase 26 (Homo sapiens, UniProt Q9P289). Kind of data set: Inhibition of MST4 (unknown origin) in presence of ATP by enzymatic assay.
The target of data set [18] is Tyrosine-protein kinase ABL1 (Homo sapiens, UniProt P00519, M351T). Kind of data set: Inhibition of phosphorylated ABL1 M351T mutant (unknown origin) in presence of ATP by enzymatic assay.
Another data set relates to HepG2. Kind of data set: Induction of apoptosis in human HepG2 cells assessed as necrosis cells at 3 uM by annexinV staining (Rvb =0.04 %). The class given is functional.
Data set [19] in a line: Oral bioavailability in male Sprague-Dawley rat at 10 mg/kg measured for 24 hrs by LC-MS/MS analysis. To be noted: in vivo. It is filed as ADME, organism-based.
The nature of data set [20]: Acute toxicity in wild-type mouse assessed as ratio of liver weight to body weight at 1 mg/kg,ip administrated daily for 2 months and after 2 weeks drug withdrawal. The class given is organism-based. To be noted: in vivo, 1460 h. In outline: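 Liver/body weight ratio in wild-type mice after 1 mg/kg i.p. daily for 2 months, or after a further 2 weeks off drug. n = 6; means ± SD, Student's t test. Vehicle was 0.1% citric acid aqueous solution with 20% Kolliphor HS 15.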

Data set [21] can be described thus: Acute toxicity in wild-type mouse assessed as cell proliferation in liver at 3 mg/kg,ip administrated daily for 7 days by Ki67 staining. It is filed as organism-based. Particulars: in vivo, 168 h, time 7 day. The gist of the method: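 Wild-type mice received vehicle or 3 mg/kg i.p. daily for 7 days. Ki67 staining of sections from various tissues with quantification of positive cells, n = 6; means ± SD, Student's t test. Daily weights, physical activity and serum chemistry were also monitored.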

Data set [22] has as its system Mus musculus. Briefly: Protection against APAP induced liver injury in mouse assessed as decrease in ALT level at 1 mg/kg, ip administered at 1.5 hrs in the presence of NAC. The class given is functional, organism-based. Particulars: Serum.
Data set [23] relates to Mus musculus. Briefly: Anti-colitis activity against DSS-induced mouse assessed as suppression in disease activity index at 1 mg/kg, ip administrated daily for over 1 to 21 days. The class given is functional, organism-based. Particulars: time 1-21 day. In outline:
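Colitis was induced in wild-type mice with DSS on days 1–7, with vehicle or 1 mg/kg daily (n = 12 per group). Disease activity index (diarrhea, rectal bleeding) was scored daily over days 1–21. Student's t test at each time point.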

Active and inactive are the calls of the source. No cut-off for these calls is given here.

Cyclin-dependent kinase 17 (Homo sapiens), sequence (Q00537 whole entry, looked up, canonical isoform): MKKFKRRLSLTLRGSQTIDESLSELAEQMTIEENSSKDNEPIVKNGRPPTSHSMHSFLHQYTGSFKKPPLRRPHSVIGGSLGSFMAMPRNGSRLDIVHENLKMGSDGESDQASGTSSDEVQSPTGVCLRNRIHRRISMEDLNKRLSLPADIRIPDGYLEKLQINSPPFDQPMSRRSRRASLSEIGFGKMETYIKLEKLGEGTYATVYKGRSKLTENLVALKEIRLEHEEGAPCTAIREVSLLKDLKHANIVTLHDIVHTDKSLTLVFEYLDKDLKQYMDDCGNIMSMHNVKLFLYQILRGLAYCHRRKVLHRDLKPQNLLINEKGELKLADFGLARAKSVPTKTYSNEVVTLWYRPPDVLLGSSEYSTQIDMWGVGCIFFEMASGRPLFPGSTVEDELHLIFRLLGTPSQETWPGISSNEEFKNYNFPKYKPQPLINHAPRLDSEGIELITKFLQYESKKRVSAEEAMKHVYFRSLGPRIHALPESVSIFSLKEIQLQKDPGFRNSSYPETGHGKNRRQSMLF
Mast/stem cell growth factor receptor Kit (Homo sapiens), P10721 [V559D], sequence (P10721 whole entry V559D): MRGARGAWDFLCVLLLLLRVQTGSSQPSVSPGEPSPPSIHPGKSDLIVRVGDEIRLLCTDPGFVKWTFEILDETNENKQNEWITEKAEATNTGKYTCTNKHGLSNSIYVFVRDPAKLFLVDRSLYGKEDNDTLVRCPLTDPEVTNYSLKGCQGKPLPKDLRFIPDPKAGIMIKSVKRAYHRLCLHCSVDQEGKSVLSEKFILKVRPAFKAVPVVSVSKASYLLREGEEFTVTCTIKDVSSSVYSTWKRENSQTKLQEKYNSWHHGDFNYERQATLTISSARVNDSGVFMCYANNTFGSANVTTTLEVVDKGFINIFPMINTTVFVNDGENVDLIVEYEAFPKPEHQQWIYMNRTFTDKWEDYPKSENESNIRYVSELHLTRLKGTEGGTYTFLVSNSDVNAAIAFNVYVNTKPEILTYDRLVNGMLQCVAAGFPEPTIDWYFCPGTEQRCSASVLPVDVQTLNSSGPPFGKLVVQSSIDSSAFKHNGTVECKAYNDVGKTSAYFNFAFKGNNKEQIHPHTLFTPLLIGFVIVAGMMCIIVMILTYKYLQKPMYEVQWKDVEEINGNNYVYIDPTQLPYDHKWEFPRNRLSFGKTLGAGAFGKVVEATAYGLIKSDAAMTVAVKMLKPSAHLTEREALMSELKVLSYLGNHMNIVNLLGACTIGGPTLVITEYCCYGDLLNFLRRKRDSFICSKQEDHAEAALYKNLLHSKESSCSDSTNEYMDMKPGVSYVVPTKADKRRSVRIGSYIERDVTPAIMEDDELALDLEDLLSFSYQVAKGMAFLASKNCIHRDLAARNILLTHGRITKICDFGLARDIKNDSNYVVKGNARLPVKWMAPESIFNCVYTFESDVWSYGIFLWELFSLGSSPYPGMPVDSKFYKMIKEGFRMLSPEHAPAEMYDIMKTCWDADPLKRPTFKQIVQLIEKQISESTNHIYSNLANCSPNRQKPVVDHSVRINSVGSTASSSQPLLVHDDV
MAP/microtubule affinity-regulating kinase 3 (Homo sapiens), sequence (P27448 whole entry, looked up): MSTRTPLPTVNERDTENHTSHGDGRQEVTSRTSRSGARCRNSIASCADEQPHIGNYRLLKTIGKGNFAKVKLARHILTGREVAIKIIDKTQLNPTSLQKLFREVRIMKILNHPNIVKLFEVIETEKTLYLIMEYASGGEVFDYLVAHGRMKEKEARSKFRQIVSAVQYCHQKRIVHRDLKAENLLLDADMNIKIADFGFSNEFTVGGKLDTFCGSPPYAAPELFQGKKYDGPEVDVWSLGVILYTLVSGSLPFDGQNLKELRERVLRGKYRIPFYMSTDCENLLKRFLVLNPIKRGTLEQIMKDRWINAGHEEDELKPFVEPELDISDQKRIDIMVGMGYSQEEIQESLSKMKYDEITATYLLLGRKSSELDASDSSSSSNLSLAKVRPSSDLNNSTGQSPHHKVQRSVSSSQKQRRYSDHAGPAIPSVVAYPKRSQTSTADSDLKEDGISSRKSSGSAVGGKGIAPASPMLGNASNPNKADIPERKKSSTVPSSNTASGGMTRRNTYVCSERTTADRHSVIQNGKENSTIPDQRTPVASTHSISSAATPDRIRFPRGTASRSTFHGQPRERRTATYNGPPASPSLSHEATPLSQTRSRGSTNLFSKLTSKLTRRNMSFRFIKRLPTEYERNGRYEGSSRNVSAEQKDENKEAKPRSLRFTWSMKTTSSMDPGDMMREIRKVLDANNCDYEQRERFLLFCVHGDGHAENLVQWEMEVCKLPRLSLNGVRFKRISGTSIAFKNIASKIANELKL
Serine/threonine-protein kinase 26, sequence (Q9P289 whole entry): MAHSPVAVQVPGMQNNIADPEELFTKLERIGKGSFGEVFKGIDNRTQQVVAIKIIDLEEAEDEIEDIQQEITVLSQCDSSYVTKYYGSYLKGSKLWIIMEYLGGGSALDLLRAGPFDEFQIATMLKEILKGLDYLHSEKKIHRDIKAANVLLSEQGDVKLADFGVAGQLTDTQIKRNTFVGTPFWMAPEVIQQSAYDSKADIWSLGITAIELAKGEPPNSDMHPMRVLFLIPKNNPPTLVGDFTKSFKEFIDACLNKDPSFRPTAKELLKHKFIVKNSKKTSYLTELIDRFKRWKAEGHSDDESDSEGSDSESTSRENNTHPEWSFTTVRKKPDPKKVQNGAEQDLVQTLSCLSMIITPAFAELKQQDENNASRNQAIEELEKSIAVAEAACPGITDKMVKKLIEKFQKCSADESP
Ephrin type-A receptor 3 (Homo sapiens), sequence (P29320 whole entry): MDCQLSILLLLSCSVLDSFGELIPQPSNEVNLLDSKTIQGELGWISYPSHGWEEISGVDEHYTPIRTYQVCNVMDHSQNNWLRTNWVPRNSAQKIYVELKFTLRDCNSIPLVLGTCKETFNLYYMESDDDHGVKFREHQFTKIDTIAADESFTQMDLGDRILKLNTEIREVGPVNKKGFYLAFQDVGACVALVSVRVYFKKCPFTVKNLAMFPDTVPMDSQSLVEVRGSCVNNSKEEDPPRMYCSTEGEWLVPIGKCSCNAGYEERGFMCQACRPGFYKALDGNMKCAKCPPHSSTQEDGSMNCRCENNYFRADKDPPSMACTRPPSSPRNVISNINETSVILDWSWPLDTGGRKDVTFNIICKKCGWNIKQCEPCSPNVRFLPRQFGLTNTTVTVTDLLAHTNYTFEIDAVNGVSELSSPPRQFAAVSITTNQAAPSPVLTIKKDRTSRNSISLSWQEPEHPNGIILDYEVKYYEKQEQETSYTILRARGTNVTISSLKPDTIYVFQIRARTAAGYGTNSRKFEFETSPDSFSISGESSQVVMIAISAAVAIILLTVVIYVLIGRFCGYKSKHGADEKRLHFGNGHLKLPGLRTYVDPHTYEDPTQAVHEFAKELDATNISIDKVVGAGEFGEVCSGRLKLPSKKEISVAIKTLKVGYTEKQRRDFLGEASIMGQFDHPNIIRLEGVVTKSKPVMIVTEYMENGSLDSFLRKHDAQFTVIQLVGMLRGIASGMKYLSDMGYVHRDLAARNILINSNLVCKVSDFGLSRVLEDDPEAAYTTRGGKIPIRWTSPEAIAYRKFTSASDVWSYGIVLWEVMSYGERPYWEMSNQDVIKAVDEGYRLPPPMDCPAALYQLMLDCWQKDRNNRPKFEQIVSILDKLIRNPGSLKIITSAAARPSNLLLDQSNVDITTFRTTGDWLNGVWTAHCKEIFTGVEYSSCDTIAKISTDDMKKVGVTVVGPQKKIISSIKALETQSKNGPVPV
Vascular endothelial growth factor receptor 3 (Homo sapiens), sequence (P35916 whole entry): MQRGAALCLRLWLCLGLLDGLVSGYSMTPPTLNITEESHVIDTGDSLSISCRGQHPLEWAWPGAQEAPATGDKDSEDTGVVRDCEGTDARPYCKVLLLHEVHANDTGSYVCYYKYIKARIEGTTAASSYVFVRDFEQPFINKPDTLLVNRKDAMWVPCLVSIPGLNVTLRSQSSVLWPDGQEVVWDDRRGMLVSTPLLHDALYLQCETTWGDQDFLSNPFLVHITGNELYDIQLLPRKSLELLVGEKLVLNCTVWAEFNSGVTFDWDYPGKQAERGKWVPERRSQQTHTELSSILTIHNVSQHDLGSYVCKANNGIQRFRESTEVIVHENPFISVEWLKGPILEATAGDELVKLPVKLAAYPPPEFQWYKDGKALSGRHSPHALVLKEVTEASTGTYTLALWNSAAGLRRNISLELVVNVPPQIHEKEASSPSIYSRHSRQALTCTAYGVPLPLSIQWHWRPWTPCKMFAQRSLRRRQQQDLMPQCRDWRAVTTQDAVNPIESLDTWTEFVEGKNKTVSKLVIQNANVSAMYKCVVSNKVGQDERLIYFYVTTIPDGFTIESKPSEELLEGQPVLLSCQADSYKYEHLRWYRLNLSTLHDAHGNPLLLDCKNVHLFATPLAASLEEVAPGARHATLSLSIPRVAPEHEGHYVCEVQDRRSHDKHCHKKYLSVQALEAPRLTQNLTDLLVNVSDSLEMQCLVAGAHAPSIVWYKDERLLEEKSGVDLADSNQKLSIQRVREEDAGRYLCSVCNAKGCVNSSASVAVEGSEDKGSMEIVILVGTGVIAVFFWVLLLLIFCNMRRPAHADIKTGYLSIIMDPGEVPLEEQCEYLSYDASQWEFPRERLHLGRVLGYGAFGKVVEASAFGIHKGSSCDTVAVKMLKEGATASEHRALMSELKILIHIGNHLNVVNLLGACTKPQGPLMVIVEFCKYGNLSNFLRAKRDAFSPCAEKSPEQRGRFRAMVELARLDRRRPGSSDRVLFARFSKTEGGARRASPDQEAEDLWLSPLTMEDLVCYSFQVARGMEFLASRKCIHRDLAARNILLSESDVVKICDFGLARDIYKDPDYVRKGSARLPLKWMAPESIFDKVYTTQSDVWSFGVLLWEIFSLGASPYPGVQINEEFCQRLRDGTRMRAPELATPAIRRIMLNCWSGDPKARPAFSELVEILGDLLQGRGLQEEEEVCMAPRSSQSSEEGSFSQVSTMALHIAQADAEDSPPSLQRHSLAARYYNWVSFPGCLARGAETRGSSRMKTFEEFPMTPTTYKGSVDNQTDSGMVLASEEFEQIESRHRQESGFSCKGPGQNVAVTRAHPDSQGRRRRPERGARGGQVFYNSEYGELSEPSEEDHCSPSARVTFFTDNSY

For the molecule `CN1C(=O)c2sccc2N(C)c2nc(Nc3ccc(S(N)(=O)=O)cc3)ncc21`, the Activity worked out at 40% in [1]; 100% in data set [2]; 87% in data set [3]; 78% in data set [4]; 91% in data set [5]; 86% in data set [6]. In addition, the Activity was 91% in data set [7]; 67% in [8]; 97% in data set [9]; 98% in data set [10]; 100% in data set [11]; 88% in data set [12]. In addition, the Activity is 86% in [13]; 57% in data set [14]; 77% in data set [15]; 95% in data set [16]; 0.05% in the data set on HepG2; “Toxic” in data set [20]. Besides, the Activity entry in [21] is “Non-Toxic”. In addition, the IC50 amounted to 27.3 nM in data set [17] and 17.6 nM in [18]. Also, the bioavailability in data set [19] was found to be 39.5%. Also, the outcome in the data set with Mus musculus [22] and in the data set on Mus musculus [23] was Active.
